Measured values: ChEMBL document CHEMBL4270592, “8-Aryl-6-chloro-3-nitro-2-(phenylsulfonylmethyl)imidazo[1,2-a]pyridines as potent antitrypanosomatid molecules bioactivated by type 1 nitroreductases” (Eur J Med Chem, 2018)

How the values were obtained:
HepG2 = assay: Cytotoxicity against human HepG2 cells assessed as reduction in cell viability after 72 hrs by MTT assay; assay type: cell-based; details: hepg2, 72 h
Summary of the method: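 HepG2 cells in RPMI with 10% FCS, L-glutamine and penicillin/streptomycin, 37 °C, 6% CO2. After 24 h, compounds in DMSO (final <0.5% v/v) added for 72 h, in duplicate. Precipitate checked, MTT (0.5 mg/mL) 2 h, formazan dissolved in DMSO, A570 with 630 nm reference. Viability as % of untreated control; CC50 from dose-response curve; doxorubicin positive control.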

Leishmania infantum = assay: Antileishmanial activity against axenic amastigote stage of Leishmania infantum assessed as inhibition of parasite metabolic activity after 48 hrs by luciferase reporter gene based luminescence assay; assay type: functional, organism-based
Summary of the method: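 L. infantum promastigotes in log phase switched to RPMI 1640 pH 5.4 for 24 h at 24 °C, then 24 h at 37 °C to give axenic amastigotes. Seeded at 2.106 parasites/mL with compounds in DMSO (final <0.5% v/v), in duplicate, 48 h at 37 °C. Wells checked for precipitate, luciferase luminescence read, IC50 by non-linear regression as mean.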

[1] = Electrochemical behavior of the compound assessed as redox potential corrected toward normal hydrogen electrode by cyclic voltammetry; assay type: physicochemical
[2] = Selectivity index, ratio of CC50 for human HepG2 cells to IC50 for trypomastigote stage of Trypanosoma brucei brucei AnTat 1.9; assay type: toxicity; details: read-out: Ratio CC50/IC50
[3] = Selectivity index, ratio of CC50 for human HepG2 cells to IC50 for intramacrophage amastigote stage of Leishmania donovani infected in human THP1 cells; assay type: toxicity, cell-based; details: read-out: Ratio CC50/IC50
[4] = Selectivity index, ratio of CC50 for human HepG2 cells to IC50 for promastigote stage of Leishmania donovani MHOM/IN/00/DEVI; assay type: toxicity; details: read-out: Ratio CC50/IC50
[5] = Selectivity index, ratio of CC50 for human HepG2 cells to IC50 for axenic amastigote stage of Leishmania infantum; assay type: toxicity; details: read-out: Ratio CC50/IC50
Leishmania donovani [6] = assay: Antileishmanial activity against wild type promastigote stage of Leishmania donovani MHOM/SD/62/1S-CL2D LdBOB after 72 hrs by resazurin dye based assay; assay type: functional, organism-based
Summary of the method: (§1)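 Clonal L. donovani LdBOB promastigotes grown at 26 °C in modified M199. NTR1 and NTR2 overexpressers kept in nourseothricin 100 µg/mL. Triplicate 10 mL cultures seeded at 5×10^4 parasites/mL with drug for 72 h. Aliquots received 50 µM resazurin, read by fluorescence (ex 528/em 590 nm) after 4 h. Background-corrected 2-parameter fit gave EC50; at least two repeats, mean ± SD.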

[7] = Substrate activity at recombinant type-1 nitroreductase in promastigote stage of Leishmania donovani MHOM/SD/62/1S-CL2D LdBOB assessed as inhibition of parasite growth after 72 hrs by resazurin dye based assay; summary of the method: as §1
THP-1 = assay: (§2) Cytotoxicity against human THP1 cells assessed as reduction in cell viability after 72 hrs by MTT assay; assay type: cell-based; details: thp-1, 72 h
Summary of the method: (§3)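 THP1 cells in complete RPMI with PMA (final 50 ng/mL) at 10⁶ cells/mL, differentiated 48 h. Compounds in DMSO (final <0.5% v/v) then added for 72 h at 37 °C. MTT (0.5 mg/mL in FCS-free medium) 2 h, formazan dissolved in DMSO, A570 with 630 nm reference. Viability as % of untreated control; CC50 from dose-response curve; doxorubicin positive control.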

Leishmania donovani [8] = assay: Antileishmanial activity against intramacrophage amastigote stage of Leishmania donovani infected in human THP1 cells after 120 hrs by Giemsa staining based microscopy; assay type: functional, organism-based; details: THP-1, 120 h
Summary of the method: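 THP-1 cells differentiated with PMA (final 50 ng/mL) for 48 h at 37 °C, 6% CO2. Infected 10:1 with L. donovani promastigotes acidified 24 h at 27 °C in Schneider 20% FCS pH 5.4. After 24 h, compounds added in duplicate (DMSO <0.5% v/v) for 120 h.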

[9] = test system: Trypanosoma brucei brucei; assay: Antitrypanosomal activity against trypomastigote stage of Trypanosoma brucei brucei AnTat 1.9 assessed as decrease in parasite viability after 69 hrs by Alamar blue assay; assay type: functional, organism-based; details: AnTat 1.9, 69 h
Summary of the method: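 AnTat 1.9 in MEM with Earle's salts plus 0.5 mM mercaptoethanol, 1.5 mM L-cysteine, 0.05 mM bathocuproine sulfate and 20% heat-inactivated horse serum, 37 °C, 5% CO2. Seeded 2000 parasites/100 µL with compounds in DMSO, in duplicate, 69 h, then Alamar Blue for 5 h.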

[10] = Substrate activity at recombinant nitroreductase 2 in promastigote stage of Leishmania donovani MHOM/SD/62/1S-CL2D LdBOB assessed as inhibition of parasite growth after 72 hrs by resazurin dye based assay; summary of the method: as §1
[11] = test system: Trypanosoma brucei brucei; assay: […] activity against wild type bloodstream form of Trypanosoma brucei brucei S427 after 72 hrs; assay type: functional, organism-based; details: S427, 72 h
Summary of the method: (§4)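 Bloodstream-form T. brucei single marker S427 (T7RPOL TETR NEO) cultured at 37 °C in HMI9-T with 2.5 µg/mL G418. NTR1-overexpressing line kept in 2.5 µg/mL phleomycin and induced with 1 µg/mL tetracycline 48 h before the assay. Triplicate cultures seeded at 1×10^5 cells/mL with inhibitor; cell densities counted after 72 h to give EC50.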

[12] = test system: Trypanosoma brucei brucei; assay: Selectivity ratio of IC50 for wild type bloodstream form of Trypanosoma brucei brucei S427 to substrate activity at recombinant type-1 nitroreductase in bloodstream form of Trypanosoma brucei brucei S427
Summary of the method: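 Bloodstream-form single-marker S427 grown at 37 °C in HMI9-T with 2.5 µg/mL G418. The NTR1-overexpressing line was also given 2.5 µg/mL phleomycin and induced with 1 µg/mL tetracycline 48 h before assay. Triplicate cultures seeded at 1×10^5 cells/mL with inhibitor; cell densities determined after 72 h to give EC50 for wild-type and NTR1 lines.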

[13] = as §2; assay type: cell-based, THP-1; details: THP1 cells; summary of the method: as §3
Leishmania donovani [14] = assay: Antileishmanial activity against promastigote stage of Leishmania donovani MHOM/IN/00/DEVI assessed as inhibition of parasite metabolic activity after 72 hrs by MTT assay; assay type: functional, organism-based
Summary of the method: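 MHOM/IN/00/DEVI log-phase promastigotes in Schneider's medium with 20% FCS, 2 mM L-glutamine and antibiotics. Seeded at 10⁶ parasites/mL with compounds in DMSO (final <0.5% v/v), in duplicate, 72 h at 27 °C. MTT added for 4 h, stopped with 50% isopropanol–10% SDS, A570 read. IC50 by nonlinear regression, mean of three independent experiments.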

[15] = Substrate activity at recombinant type-1 nitroreductase in bloodstream form of Trypanosoma brucei brucei S427 assessed as inhibition of parasite growth after 72 hrs; summary of the method: as §4

Row | Structure (SMILES) | CC50 (HepG2) | IC50 (Leishmania infantum) | selectivity ratio [2] | selectivity ratio [5] | IC50 [9] | further results
1 | O=[N+]([O-])c1c(CS(=O)(=O)c2ccccc2)nc2c(-c3ccco3)cc(Cl)cn12 | > 3900 nM | – | – | – | – | –
2 | O=[N+]([O-])c1c(CS(=O)(=O)c2ccccc2)nc2c(-c3ccccc3F)cc(Cl)cn12 | > 3900 nM | – | – | – | – | –
3 | N#Cc1ccc(-c2cc(Cl)cn3c([N+](=O)[O-])c(CS(=O)(=O)c4ccccc4)nc23)cc1 | > 3900 nM | – | – | – | – | –
4 | O=[N+]([O-])c1c(CS(=O)(=O)c2ccccc2)nc2c(Br)cc(Br)cn12 | > 31000 nM | 4400 nM | > 10.7 | > 7.1 | 2900 nM | Activity [1]: -0.59 V; selectivity ratio [3]: > 5.6; selectivity ratio [4]: > 17.2; IC50 (Leishmania donovani [6]): 1900 nM; IC50 [7]: 70 nM; CC50 (THP-1): > 25000 nM; IC50 (Leishmania donovani [8]): 5500 nM; IC50 [10]: 3000 nM
5 | O=[N+]([O-])c1c(CS(=O)(=O)c2ccccc2)nc2c(-c3cccs3)cc(Cl)cn12 | > 3900 nM | – | – | – | – | –
6 | O=[N+]([O-])c1c(CS(=O)(=O)c2ccccc2)nc2c(-c3ccc(CO)cc3)cc(Cl)cn12 | 13100 nM | 1500 nM | 146 | 8.7 | 90 nM | –
7 | O=[N+]([O-])c1c(CS(=O)(=O)c2ccccc2)nc2c(-c3ccc(C(F)(F)F)cc3)cc(Cl)cn12 | > 3900 nM | – | – | – | – | –
8 | O=Cc1ccc(-c2cc(Cl)cn3c([N+](=O)[O-])c(CS(=O)(=O)c4ccccc4)nc23)cc1 | > 31200 nM | 3800 nM | > 390 | > 8.2 | 80 nM | –
9 | O=[N+]([O-])c1c(CS(=O)(=O)c2ccccc2)nc2c(-c3cccc(C(F)(F)F)c3)cc(Cl)cn12 | > 12500 nM | 1100 nM | > 312 | > 11.4 | 40 nM | IC50 [11]: 90 nM; Ratio IC50 [12]: 2; Activity [1]: -0.67 V
10 | CCCCCCCCCCCCCCCCOP(=O)([O-])OCC[N+](C)(C)C [MILTEFOSINE] | – | – | – | – | – | CC50 (THP-1): > 40000 nM
11 | O=[N+]([O-])c1c(CS(=O)(=O)c2ccccc2)nc2c(-c3ccc(Cl)cc3)cc(Cl)cn12 | > 3900 nM | – | – | – | – | –
12 | CCN(CC)c1ccc(-c2cc(Cl)cn3c([N+](=O)[O-])c(CS(=O)(=O)c4ccccc4)nc23)cc1 | > 15600 nM | 2500 nM | > 36.3 | > 6.2 | 430 nM | –
13 | O=[N+]([O-])c1c(CS(=O)(=O)c2ccccc2)nc2c(-c3ccccc3C(F)(F)F)cc(Cl)cn12 | 22700 nM | 1600 nM | 324 | 14.2 | 70 nM | –
14 | O=[N+]([O-])c1c(CS(=O)(=O)c2ccccc2)nc2c(-c3ccc(F)cc3)cc(Cl)cn12 | > 15600 nM | 1300 nM | > 50.3 | > 12 | 310 nM | –
15 | O=[N+]([O-])c1c(CS(=O)(=O)c2ccccc2)nc2c(-c3ccc(F)cc3F)cc(Cl)cn12 | > 7800 nM | – | – | – | – | –
16 | C[C@@H]1[C@H](O)[C@@H](C)/C=C/C=C/C=C/C=C/C=C/C=C/C=C/[C@H](O[C@@H]2O[C@H](C)[C@@H](O)[C@H](N)[C@@H]2O)C[C@@H]2O[C@](O)(C[C@@H](O)C[C@@H](O)[C@H](O)CC[C@@H](O)C[C@@H](O)CC(=O)O[C@H]1C)C[C@H](O)[C@H]2C(=O)O [AMPHOTERICIN B] | – | – | – | – | – | CC50 at 72 h [13]: > 62500 nM; IC50 (Leishmania donovani [14]): 70 nM
17 | NCCC[C@](N)(C(=O)O)C(F)F [EFLORNITHINE, (S)-] | > 100000 nM | – | > 7.5 | – | 13300 nM | –
18 | O=[N+]([O-])c1c(CS(=O)(=O)c2ccccc2)nc2c(Br)cc(Cl)cn12 | – | – | – | – | – | Activity [1]: -0.65 V
19 | O=[N+]([O-])c1c(CS(=O)(=O)c2ccccc2)nc2c(-c3cccnc3)cc(Cl)cn12 | > 31300 nM | 2000 nM | > 136 | > 15.7 | 230 nM | –
20 | O=[N+]([O-])c1c(CS(=O)(=O)c2ccccc2)nc2c(-c3cccc(F)c3)cc(Cl)cn12 | > 12500 nM | 1700 nM | > 62.5 | > 7.4 | 200 nM | –
21 | COc1ccc(-c2cc(Cl)cn3c([N+](=O)[O-])c(CS(=O)(=O)c4ccccc4)nc23)cc1 | > 3900 nM | – | – | – | – | –
22 | CC1CS(=O)(=O)CCN1/N=C/c1ccc([N+](=O)[O-])o1 (stereo not given) [NIFURTIMOX] | – | – | – | – | – | IC50 [11]: 1870 nM; IC50 [15]: 600 nM
23 | O=[N+]([O-])c1c(CS(=O)(=O)c2ccccc2)nc2c(-c3ccc(O)cc3)cc(Cl)cn12 | > 12500 nM | 3000 nM | > 30.5 | > 4.2 | 410 nM | –
24 | O=[N+]([O-])c1c(CS(=O)(=O)c2ccccc2)nc2c(-c3ccccc3)cc(Cl)cn12 | > 15600 nM | 1600 nM | > 25.6 | > 10 | 610 nM | Activity [1]: -0.69 V
25 | O=[N+]([O-])c1c(CS(=O)(=O)c2ccccc2)nc2c(-c3ccccc3CO)cc(Cl)cn12 | 88000 nM | > 10000 nM | 550 | < 8.8 | 160 nM | IC50 [11]: 390 nM; Ratio IC50 [12]: 2; Activity [1]: -0.7 V; IC50 [15]: 190 nM
26 | Cc1ccc(C(=O)Nc2ccc(S(=O)(=O)O)c3cc(S(=O)(=O)O)cc(S(=O)(=O)O)c23)cc1NC(=O)c1cccc(NC(=O)Nc2cccc(C(=O)Nc3cc(C(=O)Nc4ccc(S(=O)(=O)O)c5cc(S(=O)(=O)O)cc(S(=O)(=O)O)c45)ccc3C)c2)c1 [SURAMIN] | > 100000 nM | – | – | – | – | –
27 | COc1cccc2c1C(=O)c1c(O)c3c(c(O)c1C2=O)C[C@@](O)(C(=O)CO)C[C@@H]3O[C@H]1C[C@H](N)[C@H](O)[C@H](C)O1 [DOXORUBICIN] | – | – | – | – | – | CC50 (THP-1): 1400 nM
28 | CSc1ccc(OCc2ncc([N+](=O)[O-])n2C)cc1 [FEXINIDAZOLE] | > 200000 nM | – | > 333 | > 58.8 | 600 nM | Activity [1]: -0.83 V; selectivity ratio [3]: > 50; selectivity ratio [4]: > 167; CC50 at 72 h [13]: 3600 nM; IC50 (Leishmania donovani [8]): > 50000 nM; IC50 (Leishmania donovani [14]): 1200 nM
